From PubChem BioAssay
Inconclusive results are not listed.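 The calls were made as follows, unless noted: active = viability at or below 27.92% in each of two runs, the all-compound median minus 4 SD; inconclusive = no clear call, values can overlap the other calls; inactive = the rest.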

Assays:
[1] = S. cerevisiae growth inhibition in permissive medium (OD615), pilot counter-assay for S. cerevisiae lifespan shortening project, permissive growth control (AID 705;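 active = growth inhibition above 25% in both replicates, a cutoff set 3 SD above the mean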); settings: OD615, 24 h, at 10 µM, stronger effect = higher value
Procedure, shortened: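 System: Engineered DeaD yeast | Buffer or medium: SC raffinose/galactose permissive medium | Incubation: Cells pre-grown 4 h, then 24 h compound exposure, 30 °C humidified | Measured by: Absorbance (optical density) at 615 nm | Read-out: Reduction in yeast growth (OD615)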

[2] = S. cerevisiae growth inhibition in restrictive medium, OD615, pilot screen, restrictive growth control, yeast lifespan reduction project (AID 706;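 active = growth inhibition above a set limit, 3 SD over mean compound inhibition, in both replicates, cut at about 43% in these data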;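 also: modified DeaD lifespan yeast strain shifted to restrictive glucose medium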); settings: OD615, 48 h, at 10 µM, stronger effect = higher value
Procedure, shortened: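 Material: modified S. cerevisiae; Medium: glucose-based CSMM-D restrictive medium; Compound dosing: one concentration, 10 µM final, 0.25% DMSO; Incubation: 48 h compound exposure at 30 °C; Measured by: OD615.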

[3] = doxorubicin toxicity protection in MRP-1 cells – H69AR cells, CellTiter-Glo, duplicate, MRP-1 activator project, pilot screen (AID 807;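 active = viability increase at or above a cutoff of the median across tested compounds plus 3 SD, cut at about 8.5% in these data, passing the limit was not always enough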;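 also: compound pretreatment 18-22 h then 72 h combined with doxorubicin; 0% = doxorubicin alone and 100% = vehicle without doxorubicin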); settings: H69AR viability with doxorubicin, CellTiter-Glo luminescence; at 10 µM; stronger effect = higher value
[4] = viability of HCT116 without oncogenic beta-catenin – human colon tumor cells, pilot screen (AID 823;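 active = cell viability at or below a set limit in both duplicate runs, the limit being the all-compound median minus 4 SD, cut at about 23% in these data, passing the limit was not always enough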;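 also: 0% = wells killed by 20 µM Hyamine and 100% = untreated DMSO cell wells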); settings: HCT116 beta-catenin knockout viability, CellTiter-Glo, 60 h; at 10 µM; stronger effect = lower value
[5] = viability of PTEN-null HCT116 cells – cell-based, HCT116 clonal line, CellTiter-Glo, pilot screen (AID 824); settings: HCT116 PTEN-deleted viability, 60 h, at 10 µM, stronger effect = lower value;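 also: 0% = 20 µM Hyamine control and 100% = vehicle cell control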
[6] = RAM pathway blockade in budding yeast – dse1pr::URA3 reporter, 5-FOA selection, pilot screen (AID 869;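 active = inhibition over a set limit, the all-compound mean plus 3 SD, in both replicate runs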;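 also: 0% = DMSO wells with no growth and 100% = 10 µM 1-NA-PP1 with full growth; RAM network block rescues cells from 5-FOA so hits raise OD615 growth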); settings: S. cerevisiae dse1pr::URA3 5-FOA growth, OD615, 2 d; at 10 µM; stronger effect = higher value; strain carries analog-sensitive mutant Cbk1 kinase
[7] = RAM signaling pathway blockade in yeast – S. cerevisiae, Pdr1DBD-CYC8 efflux-inhibited sensitized strain, primary screen (AID 1298;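 active = RAM network inhibition above 8.4% in each of two replicates, 3 SD over the compound average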;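 also: 0% = DMSO untreated cells without growth and 100% = 10 µM 1-NA-PP1 full growth; higher means more yeast growth rescued from 5-FOA killing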); settings: S. cerevisiae cbk1-as DSE1-URA3 strain, 5-FOA growth OD615, 2 d; at 50 µM; stronger effect = higher value

CCn1c(=NC(=O)CSC(C)=O)sc2cc(OC)ccc21
inactive: growth inhibition [1] -22.8% | growth inhibition [2] 7.25% | viability increase [3] -5.19% | viability [4] 64.1% | viability [5] 77.2% | inhibition [6] 1.25% | RAM network inhibition [7] 2.46%

CCN(CC)C(=O)C1CCCN(C/C=C/c2ccccc2)C1 (stereo unspecified)
inactive: growth inhibition [1] -5% | growth inhibition [2] -9.31% | viability increase [3] -0.55% | viability [4] 84.9% | viability [5] 90.9% | inhibition [6] 0.74% | RAM network inhibition [7] -1.53%

O=C(NC1CCCCC1)c1ccc(Br)o1
inactive: growth inhibition [1] -5.84% | growth inhibition [2] -1.68% | viability increase [3] -1.9% | viability [4] 102% | viability [5] 102% | inhibition [6] 0.915% | RAM network inhibition [7] 3.82%

OC(CN1c2ccccc2Sc2ccccc21)Cn1nnc2ccccc21 (stereo unspecified)
inactive: growth inhibition [1] -4.44% | growth inhibition [2] -9.12% | viability increase [3] -6.85% | viability [4] 72% | viability [5] 66.2% | inhibition [6] 1.69% | RAM network inhibition [7] 10.2%

Cc1nc2sc(C(c3ccco3)N3CCC(C)CC3)c(O)n2n1 (stereo unspecified)
inactive: growth inhibition [1] -6.81% | growth inhibition [2] 1.09% | viability increase [3] -1.29% | viability [4] 102% | viability [5] 103% | inhibition [6] 0.77% | RAM network inhibition [7] 2.81%

CN(CC(=O)N1CCc2ccccc21)S(=O)(=O)c1cccc2cccnc12
inactive: growth inhibition [1] -0.355% | growth inhibition [2] -2.55% | viability increase [3] -3.47% | viability [4] 93.9% | viability [5] 90.8% | inhibition [6] 1.47% | RAM network inhibition [7] 8.8%

CN1CCN(C(=O)C2CCCCC2C(=O)O)CC1 (stereo unspecified)
inactive: growth inhibition [1] 0.81% | growth inhibition [2] -12.5% | viability increase [3] -1.14% | viability [4] 99.4% | viability [5] 99.1% | inhibition [6] 2.02% | RAM network inhibition [7] -0.26%

COC(=O)C(C(=O)OC)=C(/C=C/N(C)C)N(C)C
inactive: growth inhibition [1] -16.7% | growth inhibition [2] -1.41% | viability increase [3] -0.39% | viability [4] 99.2% | viability [5] 101% | inhibition [6] 1.26% | RAM network inhibition [7] 2.7%

COc1ccc(C(=O)Nc2ccc(Cl)cc2C(=O)NCc2ccco2)cc1OC
inactive: growth inhibition [1] -0.55% | growth inhibition [2] -8.55% | viability increase [3] -4.93% | viability [4] 73.4% | viability [5] 68.9% | inhibition [6] 0.625% | RAM network inhibition [7] 7.76%

O=C1c2ccccc2NC(c2ccc3c(c2)OCCO3)N1c1ccc2c(c1)OCCO2 (stereo unspecified)
inactive: growth inhibition [1] -5.15% | growth inhibition [2] 6.69% | viability increase [3] -2.17% | viability [4] 90.5% | viability [5] 79.5% | inhibition [6] 0.615% | RAM network inhibition [7] 0.98%

O=C(c1coc2ccccc2c1=O)N1CCN(c2cccc(C(F)(F)F)c2)CC1
inactive: growth inhibition [1] -20% | growth inhibition [2] -32.1% | viability increase [3] 0.69% | viability [4] 99.8% | viability [5] 99.9% | inhibition [6] 1.23% | RAM network inhibition [7] 5.68%

O=S(=O)(NCCSc1nc2ccccc2o1)c1ccccc1
inactive: growth inhibition [1] -8% | growth inhibition [2] -2.81% | viability increase [3] -1.25% | viability [4] 94.4% | viability [5] 89% | inhibition [6] -0.55% | RAM network inhibition [7] 6.51%

COc1ccc(C(=O)N2CCN(c3ccc(C)cc3)CC2)cc1OC
inactive: growth inhibition [1] -10.4% | growth inhibition [2] -14.2% | viability increase [3] -1.27% | viability [4] 103% | viability [5] 90.2% | inhibition [6] 0.81% | RAM network inhibition [7] 3.75%

O=C1CCCC/C1=C\Nc1ccc(Cl)cn1
inactive: growth inhibition [1] -4.26% | growth inhibition [2] 1.26% | viability increase [3] 1.58% | viability [4] 98.1% | viability [5] 95% | inhibition [6] 2.25% | RAM network inhibition [7] -1.13%

CCc1ccc(C2CC(c3ccc(Cl)cc3)n3nc(N)nc3N2)cc1 (stereo unspecified)
inactive: growth inhibition [1] 3.64% | growth inhibition [2] 17.7% | viability increase [3] 1.85% | viability [4] 101% | viability [5] 90.4% | inhibition [6] 1.53% | RAM network inhibition [7] 2.02%

CC12C(=O)N(c3ccccn3)C(=O)C1C1C=CC2C1 (stereo unspecified)
inactive: growth inhibition [1] -13.3% | growth inhibition [2] -4.06% | viability increase [3] -0.78% | viability [4] 96.6% | viability [5] 92% | inhibition [6] 1.26% | RAM network inhibition [7] 1.11%

COc1ccccc1C(=O)NCc1ccc2c(c1)OCO2
inactive: growth inhibition [1] -21.2% | growth inhibition [2] -10.3% | viability increase [3] 0.91% | viability [4] 107% | viability [5] 107% | inhibition [6] 0.52% | RAM network inhibition [7] 2.54%

CCOC(=O)c1ccc(NC(=O)c2nn(C)cc2Br)cc1
inactive: growth inhibition [1] -7.53% | growth inhibition [2] -10.1% | viability increase [3] -1.34% | viability [4] 101% | viability [5] 105% | inhibition [6] 0.925% | RAM network inhibition [7] 6.88%
